Source: ChEMBL document CHEMBL3286314, “Tetraoxane-pyrimidine nitrile hybrids as dual stage antimalarials” (J Med Chem, 2014)
Active and inactive are the calls of the source. The calls are words filed in the database; no cut-off is given here.

Test system: not listed separately
Assay: Selectivity index, ratio of CC50 for HEK293T cells to IC50 for chloroquine-resistant Plasmodium falciparum W2
Format: functional, HEK-293T
Conditions: not given
Procedure, shortened: (§1)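 SI taken as in vitro cytotoxicity IC50 on HEK293T or NIH3T3 cells divided by the P. falciparum W2 growth-inhibition IC50.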

SMILES	Ratio CC50/IC50
CC(C)CN(NC(=O)CC1CCC2(CC1)OOC1(OO2)C2CC3CC(C2)CC1C3)c1nc(C#N)ncc1Br (stereo not given)	3750
N#Cc1ncc(Br)c(N(CC2CCCC2)NC(=O)C2CCC3(CC2)OOC2(OO3)C3CC4CC(C3)CC2C4)n1 (stereo not given)	>3390
CC(C)CN(NC(=O)C1CCC2(CC1)OOC1(OO2)C2CC3CC(C2)CC1C3)c1nc(C#N)ncc1Br (stereo not given)	>10000

Test system: Plasmodium berghei
Assay: Antiplasmodial activity against liver stage Plasmodium berghei infected in human HuH7 cells assessed as decrease in parasite load at 10 uM treated for 1 hr prior to infection measured after 48 hrs by luciferase luminescence assay
Conditions: Huh-7

SMILES	Activity
C[C@@H]1CC[C@H]2[C@@H](C)C(=O)O[C@@H]3O[C@@]4(C)CC[C@@H]1[C@]32OO4 [ARTEMISININ]	inactive
COc1cc(NC(C)CCCN)c2ncccc2c1 (stereo not given)	Active

Test system: Plasmodium falciparum
Assay: Antiplasmodial activity against chloroquine-resistant Plasmodium falciparum W2 after 48 hrs by FACS analysis
Format: functional, organism-based
Conditions: W2, 48 h
Procedure, shortened: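 Synchronized ring-stage parasites cultured 48 h with multiple compound concentrations (from 1000× DMSO stocks) in RPMI 1640 with 10% human serum. Fixed in 1% formaldehyde/PBS pH 7.4 for 48 h at room temperature, stained with YOYO-1 (1 nM) in 0.1% Triton X-100/PBS. Parasitemia read by flow cytometry; IC50 from curve fits of percentage of control parasitemia.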

SMILES	IC50
C[C@@H]1CC[C@H]2[C@@H](C)C(=O)O[C@@H]3O[C@@]4(C)CC[C@@H]1[C@]32OO4 [ARTEMISININ]	14.1 nM
CC(C)CN(NC(=O)CC1CCC2(CC1)OOC1(OO2)C2CC3CC(C2)CC1C3)c1nc(C#N)ncc1Br (stereo not given)	22.8 nM
N#Cc1ncc(Br)c(N(CC2CCCC2)NC(=O)C2CCC3(CC2)OOC2(OO3)C3CC4CC(C3)CC2C4)n1 (stereo not given)	29.5 nM
CC(C)CN(NC(=O)C1CCC2(CC1)OOC1(OO2)C2CC3CC(C2)CC1C3)c1nc(C#N)ncc1Br (stereo not given)	9.8 nM

Test system: Plasmodium falciparum
Assay: Antiplasmodial activity against atovaquone-resistant Plasmodium falciparum FCR3 after 48 hrs by FACS analysis
Format: functional, organism-based
Conditions: FCR3, 48 h

SMILES	IC50
C[C@@H]1CC[C@H]2[C@@H](C)C(=O)O[C@@H]3O[C@@]4(C)CC[C@@H]1[C@]32OO4 [ARTEMISININ]	7.7 nM

Test system: not listed separately
Assay: Cytotoxicity against mouse NIH/3T3 cells
Format: cell-based, NIH3T3
Conditions: not given

SMILES	CC50
CC(C)CN(NC(=O)CC1CCC2(CC1)OOC1(OO2)C2CC3CC(C2)CC1C3)c1nc(C#N)ncc1Br (stereo not given)	2300 nM
N#Cc1ncc(Br)c(N(CC2CCCC2)NC(=O)C2CCC3(CC2)OOC2(OO3)C3CC4CC(C3)CC2C4)n1 (stereo not given)	5500 nM
CC(C)CN(NC(=O)C1CCC2(CC1)OOC1(OO2)C2CC3CC(C2)CC1C3)c1nc(C#N)ncc1Br (stereo not given)	8000 nM

Test system: not listed separately
Assay: Selectivity index, ratio of CC50 for mouse NIH/3T3 cells to IC50 for chloroquine-resistant Plasmodium falciparum W2
Format: functional
Conditions: not given
Procedure, shortened: as §1

SMILES	Ratio CC50/IC50
CC(C)CN(NC(=O)CC1CCC2(CC1)OOC1(OO2)C2CC3CC(C2)CC1C3)c1nc(C#N)ncc1Br (stereo not given)	101
N#Cc1ncc(Br)c(N(CC2CCCC2)NC(=O)C2CCC3(CC2)OOC2(OO3)C3CC4CC(C3)CC2C4)n1 (stereo not given)	186
CC(C)CN(NC(=O)C1CCC2(CC1)OOC1(OO2)C2CC3CC(C2)CC1C3)c1nc(C#N)ncc1Br (stereo not given)	816

Test system: Plasmodium falciparum
Assay: Inhibition of falcipain-2-mediated hemoglobin degradation in ring stage Plasmodium falciparum assessed as development of swollen digestive vacuoles at 123 nM after 24 hrs
Conditions: not given
Procedure, shortened: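 Cultured parasites exposed to 123 nM compound for 24 h starting at ring stage. Examined for swollen digestive vacuoles with erythrocyte-cytoplasm staining characteristics.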

SMILES	inhibition
CC(C)CN(NC(=O)CC1CCC2(CC1)OOC1(OO2)C2CC3CC(C2)CC1C3)c1nc(C#N)ncc1Br (stereo not given)	Active
CC(C)CN(NC(=O)C1CCC2(CC1)OOC1(OO2)C2CC3CC(C2)CC1C3)c1nc(C#N)ncc1Br (stereo not given)	Active

Test system: not listed separately
Assay: Inhibition of Plasmodium falciparum recombinant falcipain-2 after 30 mins by spectrofluorometric analysis
Conditions: not given
Procedure, shortened: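 Recombinant falcipain-2 (~1 nM) preincubated 30 min at room temperature with inhibitor (from 100× DMSO stocks) in 100 mM sodium acetate pH 5.5, 10 mM dithiothreitol. Then Z-Leu-Arg-AMC substrate added (final 25 μM). Fluorescence monitored continuously for 30 min at room temperature; IC50 from activity plots.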

SMILES	IC50
CC(C)CN(NC(=O)CC1CCC2(CC1)OOC1(OO2)C2CC3CC(C2)CC1C3)c1nc(C#N)ncc1Br (stereo not given)	95.1 nM
N#Cc1ncc(Br)c(N(CC2CCCC2)NC(=O)C2CCC3(CC2)OOC2(OO3)C3CC4CC(C3)CC2C4)n1 (stereo not given)	112 nM
CC(C)CN(NC(=O)C1CCC2(CC1)OOC1(OO2)C2CC3CC(C2)CC1C3)c1nc(C#N)ncc1Br (stereo not given)	16.4 nM

Test system: Plasmodium berghei
Assay: Antiplasmodial activity against liver stage Plasmodium berghei infected in human HuH7 cells assessed as decrease in parasite load at 2 uM treated for 1 hr prior to infection measured after 48 hrs by luciferase luminescence assay
Conditions: Huh-7

SMILES	Activity
C[C@@H]1CC[C@H]2[C@@H](C)C(=O)O[C@@H]3O[C@@]4(C)CC[C@@H]1[C@]32OO4 [ARTEMISININ]	inactive
O=C1C(O)=C([C@H]2CC[C@H](c3ccc(Cl)cc3)CC2)C(=O)c2ccccc21	Active

Test system: not listed separately
Assay: Cytotoxicity against HEK293T cells
Format: cell-based, HEK-293T
Conditions: human

SMILES	CC50
CC(C)CN(NC(=O)CC1CCC2(CC1)OOC1(OO2)C2CC3CC(C2)CC1C3)c1nc(C#N)ncc1Br (stereo not given)	85500 nM
N#Cc1ncc(Br)c(N(CC2CCCC2)NC(=O)C2CCC3(CC2)OOC2(OO3)C3CC4CC(C3)CC2C4)n1 (stereo not given)	> 100000 nM
CC(C)CN(NC(=O)C1CCC2(CC1)OOC1(OO2)C2CC3CC(C2)CC1C3)c1nc(C#N)ncc1Br (stereo not given)	> 100000 nM

Test system: Plasmodium falciparum
Assay: Antiplasmodial activity against chloroquine-sensitive Plasmodium falciparum 3D7 after 48 hrs by FACS analysis
Format: functional, organism-based
Conditions: 3D7, 48 h

SMILES	IC50
C[C@@H]1CC[C@H]2[C@@H](C)C(=O)O[C@@H]3O[C@@]4(C)CC[C@@H]1[C@]32OO4 [ARTEMISININ]	36.2 nM
CC(C)CN(NC(=O)CC1CCC2(CC1)OOC1(OO2)C2CC3CC(C2)CC1C3)c1nc(C#N)ncc1Br (stereo not given)	18.9 nM
N#Cc1ncc(Br)c(N(CC2CCCC2)NC(=O)C2CCC3(CC2)OOC2(OO3)C3CC4CC(C3)CC2C4)n1 (stereo not given)	70.7 nM
CC(C)CN(NC(=O)C1CCC2(CC1)OOC1(OO2)C2CC3CC(C2)CC1C3)c1nc(C#N)ncc1Br (stereo not given)	58.1 nM
